What was measured:
Rattus norvegicus [1] = species: Rattus norvegicus; assay: The number of animals responding per number of animals receiving the drug (4/4)in the stimulus-generation studies was calculated at dose 0.20 mg / kg; type: functional; conditions: dose 0.2 mg / kg
How it was run: (§1)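 Male Sprague-Dawley rats were trained to discriminate 0.2 mg/kg ip training drug from saline (two levers, VI 15-s, milk reward). Test doses were given ip 15 min pre-session in random order to groups of 3–6. In the 2.5-min extinction session, rats making fewer than five total responses were counted as disrupted. N is animals responding over animals dosed.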

Rattus norvegicus [2] = species: Rattus norvegicus; assay: 1 The compound was tested for effective dose ( ED 50) against stimulus generation with rats trained to discriminate (R) (-)-DOB from saline.; type: functional
How it was run: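 Male Sprague-Dawley rats (n = 6) on a two-lever operant task for sweetened milk, VI 15-s schedule. Trained to discriminate 0.2 mg/kg ip training drug from 1.0 mL/kg 0.9% saline, 15 min pre-session. Test doses were given ip in random order to groups of 3–6, with 15-min pretreatment and a 2.5-min extinction session. ED50 was calculated from dose-response data.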

Rattus norvegicus [3] = species: Rattus norvegicus; assay: The number of animals responding per number of animals receiving the drug (5/5)in the stimulus-generation studies was calculated at dose 0.05 mg / kg; type: functional; how it was run: as §1
Rattus norvegicus [4] = species: Rattus norvegicus; assay: The number of animals responding per number of animals receiving the drug(4/4)in the stimulus-generation studies was calculated at dose 0.10 mg / kg; type: functional; conditions: dose 0.1 mg / kg
How it was run: (§2)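 Male Sprague-Dawley rats (n = 6) were trained on a two-lever operant task for sweetened-milk reward to discriminate 0.2 mg/kg (R)-(-)-DOB-HCl ip from 1.0 mL/kg 0.9% saline, with a VI 15-s schedule and 15-min sessions. Test doses were given ip 15 min before a 2.5-min extinction session, in random order, to groups of 3-6 rats. Read-out was % drug-lever responses; fewer than five total responses counted as disrupted.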

Rattus norvegicus [5] = species: Rattus norvegicus; assay: The number of animals responding per number of animals receiving the drug(4/4) in the stimulus-generation studies was calculated at dose 0.01 mg / kg; type: functional; how it was run: as §1
Rattus norvegicus [6] = species: Rattus norvegicus; assay: The number of responses made on the (R)(-)-DOB appropriate level, generation studies was calculated at dose 0.01 mg / kg; type: functional; how it was run: as §2
Rattus norvegicus [7] = species: Rattus norvegicus; assay: The mean responses per minute during the 2.5 min extinction session in the stimulus-generation studies was calculated at dose 0.10 mg / kg; type: functional; conditions: dose 0.1 mg / kg
How it was run: (§3)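 Rats were trained on a two-lever drug-versus-saline discrimination (0.2 mg/kg ip training dose, VI 15-s, food reward). Challenge doses were given ip 15 min before a 2.5-min extinction test, in random order, to groups of 3–6 rats, with at least three training sessions between tests. Response rate is responses per minute over the extinction session.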

Rattus norvegicus [8] = species: Rattus norvegicus; assay: The mean responses per minute during the 2.5 min extinction session in the stimulus-generation studies was calculated at dose 0.05 mg / kg; type: functional; how it was run: as §3
Rattus norvegicus [9] = species: Rattus norvegicus; assay: The mean responses per minute during the 2.5 min extinction session in the stimulus-generation studies was calculated at dose 0.03 mg / kg; type: functional; how it was run: as §3
Rattus norvegicus [10] = species: Rattus norvegicus; assay: The number of animals responding per number of animals receiving the drug(5/5) in the stimulus-generation studies was calculated at dose 0.03 mg / kg; type: functional; how it was run: as §2
Rattus norvegicus [11] = species: Rattus norvegicus; assay: The mean responses per minute during the 2.5 min extinction session in the stimulus-generation studies was calculated at dose 0.20 mg / kg; type: functional; conditions: dose 0.2 mg / kg; how it was run: as §3
Rattus norvegicus [12] = species: Rattus norvegicus; assay: The number of responses made on the (R)(-)-DOB appropriate level, generation studies was calculated at dose 0.05 mg / kg; type: functional; how it was run: as §2
Rattus norvegicus [13] = species: Rattus norvegicus; assay: The number of responses made on the (R)(-)-DOB appropriate level, generation studies was calculated at dose 0.20 mg / kg; type: functional; conditions: dose 0.2 mg / kg; how it was run: as §2
Rattus norvegicus [14] = species: Rattus norvegicus; assay: The number of responses made on the (R)(-)-DOB appropriate level, generation studies was calculated at dose 0.03 mg / kg; type: functional; how it was run: as §2
Rattus norvegicus [15] = species: Rattus norvegicus; assay: The mean responses per minute during the 2.5 min extinction session in the stimulus-generation studies was calculated at dose 0.01 mg / kg; type: functional; how it was run: as §3
Rattus norvegicus [16] = species: Rattus norvegicus; assay: The number of responses made on the (R)(-)-DOB appropriate level, generation studies was calculated at dose 0.10 mg / kg; type: functional; conditions: dose 0.1 mg / kg; how it was run: as §2
Rattus norvegicus [17] = species: Rattus norvegicus; assay: The number of responses made on the (R)(-)-DOB appropriate level, generation studies was calculated at dose 2.0 mg / kg; type: functional; how it was run: as §2
Rattus norvegicus [18] = species: Rattus norvegicus; assay: The mean responses per minute during the 2.5 min extinction session in the stimulus-generation studies was calculated at dose 2.2 mg / kg; type: functional; how it was run: as §3
Rattus norvegicus [19] = species: Rattus norvegicus; assay: The mean responses per minute during the 2.5 min extinction session in the stimulus-generation studies was calculated at dose 0.7 mg / kg; type: functional; how it was run: as §3
Rattus norvegicus [20] = species: Rattus norvegicus; assay: The number of animals responding per number of animals receiving the drug(3/4) in the stimulus-generation studies, was calculated at dose 2.2 mg / kg; type: functional; how it was run: as §1
Rattus norvegicus [21] = species: Rattus norvegicus; assay: The number of responses made on the (R)(-)-DOB appropriate level, generation studies was calculated at dose 2.2 mg / kg; type: functional; how it was run: as §2
Rattus norvegicus [22] = species: Rattus norvegicus; assay: The mean responses per minute during the 2.5 min extinction session in the stimulus-generation studies was calculated at dose 1.2 mg / kg; type: functional; how it was run: as §3
[23] = molecular target: T1, Serotonin 2 (5-HT2) receptor (Rattus norvegicus, UniProt P30994+P08909+P14842); assay: Affinity towards [3H]- DOB -labeled 5-hydroxytryptamine 2 receptor sites in rat cortical homogenates
[24] = molecular target: T1, Serotonin 2 (5-HT2) receptor; assay: Affinity towards [3H]- ketanserin-labeled 5-hydroxytryptamine 2 receptor sites in rat cortical homogenates
How it was run: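 Label was 0.4 nM [3H]ketanserin, with 11 competitor concentrations run in triplicate and nonspecific binding defined by 1 μM cinanserin. Bound ligand was filtered onto glass fibre and counted by scintillation. IC50 came from nonlinear regression; Ki = IC50/(1+[D]/KD).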

Rattus norvegicus [25] = species: Rattus norvegicus; assay: The number of responses made on the (R)(-)-DOB appropriate level, generation studies was calculated at dose 0.7 mg / kg; type: functional; how it was run: as §2
Rattus norvegicus [26] = species: Rattus norvegicus; assay: The number of animals responding per number of animals receiving the drug (3/3)in the stimulus-generation studies, was calculated at dose 1.2 mg / kg; type: functional; how it was run: as §1
Rattus norvegicus [27] = species: Rattus norvegicus; assay: The mean responses per minute during the 2.5 min extinction session in the stimulus-generation studies was calculated at dose 2.0 mg / kg; type: functional; how it was run: as §3
Rattus norvegicus [28] = species: Rattus norvegicus; assay: The number of animals responding per number of animals receiving the drug (4/4)in the stimulus-generation studies, was calculated at dose 2.0 mg / kg; type: functional; how it was run: as §1
Rattus norvegicus [29] = species: Rattus norvegicus; assay: The number of responses made on the (R)(-)-DOB appropriate level, generation studies was calculated at dose 1.2 mg / kg; type: functional; how it was run: as §2
Rattus norvegicus [30] = species: Rattus norvegicus; assay: The number of animals responding per number of animals receiving the drug (4/4)in the stimulus-generation studies, was calculated at dose 0.7 mg / kg; type: functional; how it was run: as §1

COc1cc(C[C@@H](C)N)c(OC)cc1Br
No. of animals responding/animals receiving drug (Rattus norvegicus [1]): 4
ED50 (Rattus norvegicus [2]): 0.05 mg/kg
No. of animals responding/animals receiving drug (Rattus norvegicus [3]): 5
No. of animals responding/animals receiving drug (Rattus norvegicus [4]): 4
No. of animals responding/animals receiving drug (Rattus norvegicus [5]): 4
Responding (Rattus norvegicus [6]): 5%
Response rate (Rattus norvegicus [7]): 10.8
Response rate (Rattus norvegicus [8]): 12
Response rate (Rattus norvegicus [9]): 11.8
No. of animals responding/animals receiving drug (Rattus norvegicus [10]): 5
Response rate (Rattus norvegicus [11]): 12.3
Responding (Rattus norvegicus [12]): 58%
Responding (Rattus norvegicus [13]): 98%
Responding (Rattus norvegicus [14]): 21%
Response rate (Rattus norvegicus [15]): 12.5
Responding (Rattus norvegicus [16]): 64%

COc1cc(CC(C)[N+](C)(C)C)c(OC)cc1Br.[I-] (stereo not given)
Responding (Rattus norvegicus [17]): 38%
Response rate (Rattus norvegicus [18]): 3.7
Response rate (Rattus norvegicus [19]): 16.2
No. of animals responding/animals receiving drug (Rattus norvegicus [20]): 3
Responding (Rattus norvegicus [21]): 3%
Response rate (Rattus norvegicus [22]): 11.9
Ki [23]: 8.25 µM
Ki [24]: > 25 µM
Responding (Rattus norvegicus [25]): 3%
No. of animals responding/animals receiving drug (Rattus norvegicus [26]): 3
Response rate (Rattus norvegicus [27]): 7.3
No. of animals responding/animals receiving drug (Rattus norvegicus [28]): 4
Responding (Rattus norvegicus [29]): 9%
No. of animals responding/animals receiving drug (Rattus norvegicus [30]): 4

Reference: ChEMBL document CHEMBL1123747, “N-methyl derivatives of the 5-HT2 agonist 1-(4-bromo-2,5-dimethoxyphenyl)-2-aminopropane” (J Med Chem, 1987)
